Data as given in ChEMBL document CHEMBL5724801, “EUbOPEN Chemogenomics Library - Multiplex” (2024).
Values joined by “and” are separate entries in the source; they are usually repeats but may differ in a detail not shown here. Equal entries are not always repeated.

Tested on: Fibroblast
Assay: Multiplex assay against human fibroblast
Type: toxicity, cell-based
How it was run: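 On a CQ1 microscope at 37°C and 5% CO2, live cells were imaged after compound addition. They had been stained at seeding with Hoechst33342, BioTracker Green Microtubule Cytoskeleton Dye, MitoTracker Red and Annexin V Alexa Fluor 680. CellPathfinder machine-learning gating assigned cells to Hoechst high-intensity objects or normal cells, normal cells to healthy, pyknosed or fragmented nuclei, and pyknosed cells to mitotic or apoptotic. Tubulin, mitochondrial-mass and membrane-permeability phenotypes are per cents of healthy-nucleus cells.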

[1] = 12 h, 1 µM, compound concentration 1 uM
[2] = 12 h, 10 µM, compound concentration 10 uM
[3] = 24 h, 1 µM, compound concentration 1 uM
[4] = 24 h, 10 µM, compound concentration 10 uM
[5] = 48 h, 1 µM, compound concentration 1 uM
[6] = 48 h, 10 µM, compound concentration 10 uM

CC(=O)Nc1cccc2c1c(Sc1ccc(Cl)cc1)c(C)n2CC(=O)O [AZD1981]
Population Apoptotic (%) [1]: 27% and 37% | Population Fragmented Nuclei (%) [1]: 18% and 31% | Population Healthy Nuclei (%) [1]: 61% and 47% | Population Hoechst High Intensity Objects (%) [1]: 1% and 3% | Population Mitochondria Different-Phenotype (%) [1]: 9% and 7% | Population Mitotic Cells (%) [1]: 72% and 62% | Population Normal (%) [1]: 98% and 96% | Population Pyknosed Nuclei (%) [1]: 19% and 21% | Population Tubulin-Different-Phenotype (%) [1]: 33% and 55% | Total Cell Count [1]: 173 and 118 | Population Apoptotic (%) [2]: 40% and 33% | Population Fragmented Nuclei (%) [2]: 16% and 35% | Population Healthy Nuclei (%) [2]: 64% and 42% | Population Hoechst High Intensity Objects (%) [2]: 3% and 4% | Population Membrane Permeable-Phenotype (%) [2]: 2% and 8% | Population Mitochondria Different-Phenotype (%) [2]: 3% and 0% | Population Mitotic Cells (%) [2]: 60% and 66% | Population Normal (%) [2]: 96% and 95% | Population Pyknosed Nuclei (%) [2]: 19% and 22% | Population Tubulin-Different-Phenotype (%) [2]: 24% and 35% | Total Cell Count [2]: 133 and 112 | Population Apoptotic (%) [3]: 53% and 36% | Population Fragmented Nuclei (%) [3]: 19% and 30% | Population Healthy Nuclei (%) [3]: 63% and 53% | Population Hoechst High Intensity Objects (%) [3]: 6% and 3% | Population Membrane Permeable-Phenotype (%) [3]: 2% and 7% | Population Mitochondria Different-Phenotype (%) [3]: 2% and 7% | Population Mitotic Cells (%) [3]: 46% and 63% | Population Normal (%) [3]: 93% and 96% | Population Pyknosed Nuclei (%) [3]: 16% and 15% | Population Tubulin-Different-Phenotype (%) [3]: 28% and 53% | Total Cell Count [3]: 168 and 128 | Population Apoptotic (%) [4]: 41% and 55% | Population Fragmented Nuclei (%) [4]: 13% and 36% | Population Healthy Nuclei (%) [4]: 68% and 43% | Population Hoechst High Intensity Objects (%) [4]: 4% and 6% | Population Mitochondria Different-Phenotype (%) [4]: 5% and 0% | Population Mitotic Cells (%) [4]: 58% and 45% | Population Normal (%) [4]: 95% and 93% | Population Pyknosed Nuclei (%) [4]: 18% and 20% | Population Tubulin-Different-Phenotype (%) [4]: 17% and 40% | Total Cell Count [4]: 135 and 104 | Population Apoptotic (%) [5]: 54% and 57% | Population Fragmented Nuclei (%) [5]: 23% and 34% | Population Healthy Nuclei (%) [5]: 61% and 54% | Population Hoechst High Intensity Objects (%) [5]: 6% and 3% | Population Membrane Permeable-Phenotype (%) [5]: 1% and 8% | Population Mitochondria Different-Phenotype (%) [5]: 6% and 2% | Population Mitotic Cells (%) [5]: 45% and 42% | Population Normal (%) [5]: 93% and 96% | Population Pyknosed Nuclei (%) [5]: 15% and 11% | Population Tubulin-Different-Phenotype (%) [5]: 33% and 52% | Total Cell Count [5]: 171 and 129 | Population Apoptotic (%) [6]: 64% and 40% | Population Fragmented Nuclei (%) [6]: 21% and 43% | Population Healthy Nuclei (%) [6]: 64% and 42% | Population Hoechst High Intensity Objects (%) [6]: 4% | Population Membrane Permeable-Phenotype (%) [6]: 0% and 11% | Population Mitochondria Different-Phenotype (%) [6]: 2% and 0% | Population Mitotic Cells (%) [6]: 35% and 60% | Population Normal (%) [6]: 95% | Population Pyknosed Nuclei (%) [6]: 13% and 15% | Population Tubulin-Different-Phenotype (%) [6]: 25% and 54% | Total Cell Count [6]: 134 and 105

Cc1c(CC(=O)O)c2cccnc2n1Cc1ccc(S(C)(=O)=O)cc1C(F)(F)F [FEVIPIPRANT]
Population Apoptotic (%) [1]: 44% and 25% | Population Fragmented Nuclei (%) [1]: 22% and 33% | Population Healthy Nuclei (%) [1]: 60% and 48% | Population Hoechst High Intensity Objects (%) [1]: 3% | Population Mitochondria Different-Phenotype (%) [1]: 3% and 12% | Population Mitotic Cells (%) [1]: 55% and 74% | Population Normal (%) [1]: 96% | Population Pyknosed Nuclei (%) [1]: 18% and 17% | Population Tubulin-Different-Phenotype (%) [1]: 20% and 56% | Total Cell Count [1]: 156 | Population Apoptotic (%) [2]: 34% and 22% | Population Fragmented Nuclei (%) [2]: 10% and 21% | Population Healthy Nuclei (%) [2]: 71% and 54% | Population Hoechst High Intensity Objects (%) [2]: 3% and 5% | Population Membrane Permeable-Phenotype (%) [2]: 1% and 9% | Population Mitochondria Different-Phenotype (%) [2]: 4% and 6% | Population Mitotic Cells (%) [2]: 65% and 77% | Population Normal (%) [2]: 96% and 94% | Population Pyknosed Nuclei (%) [2]: 17% and 23% | Population Tubulin-Different-Phenotype (%) [2]: 25% and 55% | Total Cell Count [2]: 132 and 139 | Population Apoptotic (%) [3]: 55% and 52% | Population Fragmented Nuclei (%) [3]: 14% and 35% | Population Healthy Nuclei (%) [3]: 66% and 47% | Population Hoechst High Intensity Objects (%) [3]: 3% | Population Membrane Permeable-Phenotype (%) [3]: 1% and 4% | Population Mitochondria Different-Phenotype (%) [3]: 5% and 8% | Population Mitotic Cells (%) [3]: 44% and 48% | Population Normal (%) [3]: 96% | Population Pyknosed Nuclei (%) [3]: 19% and 17% | Population Tubulin-Different-Phenotype (%) [3]: 23% and 50% | Total Cell Count [3]: 156 and 150 | Population Apoptotic (%) [4]: 57% and 31% | Population Fragmented Nuclei (%) [4]: 16% and 22% | Population Healthy Nuclei (%) [4]: 67% and 55% | Population Hoechst High Intensity Objects (%) [4]: 1% and 7% | Population Membrane Permeable-Phenotype (%) [4]: 1% and 5% | Population Mitochondria Different-Phenotype (%) [4]: 2% and 5% | Population Mitotic Cells (%) [4]: 42% and 68% | Population Normal (%) [4]: 98% and 92% | Population Pyknosed Nuclei (%) [4]: 16% and 21% | Population Tubulin-Different-Phenotype (%) [4]: 24% and 52% | Total Cell Count [4]: 130 and 146 | Population Apoptotic (%) [5]: 65% and 63% | Population Fragmented Nuclei (%) [5]: 16% and 39% | Population Healthy Nuclei (%) [5]: 67% and 47% | Population Hoechst High Intensity Objects (%) [5]: 5% and 6% | Population Membrane Permeable-Phenotype (%) [5]: 0% and 4% | Population Mitochondria Different-Phenotype (%) [5]: 4% and 8% | Population Mitotic Cells (%) [5]: 35% and 36% | Population Normal (%) [5]: 94% and 93% | Population Pyknosed Nuclei (%) [5]: 16% and 12% | Population Tubulin-Different-Phenotype (%) [5]: 16% and 47% | Total Cell Count [5]: 132 and 157 | Population Apoptotic (%) [6]: 73% and 58% | Population Fragmented Nuclei (%) [6]: 22% and 32% | Population Healthy Nuclei (%) [6]: 62% and 53% | Population Hoechst High Intensity Objects (%) [6]: 2% | Population Membrane Permeable-Phenotype (%) [6]: 0% and 3% | Population Mitochondria Different-Phenotype (%) [6]: 3% and 2% | Population Mitotic Cells (%) [6]: 26% and 41% | Population Normal (%) [6]: 97% | Population Pyknosed Nuclei (%) [6]: 14% | Population Tubulin-Different-Phenotype (%) [6]: 29% and 52% | Total Cell Count [6]: 132 and 171

COCCNc1cc(NC(=O)N2CCCc3cc(CN4CCN(C)CC4=O)c(C=O)nc32)ncc1C#N [FGF401]
Population Apoptotic (%) [1]: 10.64% and 13.95% | Population Fragmented Nuclei (%) [1]: 11.5% and 4.82% | Population Healthy Nuclei (%) [1]: 65% and 77.91% | Population Hoechst High Intensity Objects (%) [1]: 0% | Population Membrane Permeable-Phenotype (%) [1]: 3.85% and 1.03% | Population Mitochondria Different-Phenotype (%) [1]: 6.15% and 8.25% | Population Mitotic Cells (%) [1]: 89.36% and 86.05% | Population Normal (%) [1]: 100% | Population Pyknosed Nuclei (%) [1]: 23.5% and 17.27% | Population Tubulin-Different-Phenotype (%) [1]: 13.08% and 10.31% | Total Cell Count [1]: 200 and 249 | Population Apoptotic (%) [2]: 14.63% and 19.35% | Population Fragmented Nuclei (%) [2]: 15.03% and 6.59% | Population Healthy Nuclei (%) [2]: 58.17% and 76.37% | Population Hoechst High Intensity Objects (%) [2]: 0% | Population Membrane Permeable-Phenotype (%) [2]: 3.37% and 5.76% | Population Mitochondria Different-Phenotype (%) [2]: 11.24% and 10.07% | Population Mitotic Cells (%) [2]: 85.37% and 80.65% | Population Normal (%) [2]: 100% | Population Pyknosed Nuclei (%) [2]: 26.8% and 17.03% | Population Tubulin-Different-Phenotype (%) [2]: 22.47% and 25.9% | Total Cell Count [2]: 153 and 182 | Population Apoptotic (%) [3]: 11.11% and 15.38% | Population Fragmented Nuclei (%) [3]: 11.01% and 5.33% | Population Healthy Nuclei (%) [3]: 68.35% and 89.34% | Population Hoechst High Intensity Objects (%) [3]: 0% | Population Membrane Permeable-Phenotype (%) [3]: 7.38% and 0.46% | Population Mitochondria Different-Phenotype (%) [3]: 4.7% and 6.42% | Population Mitotic Cells (%) [3]: 88.89% and 84.62% | Population Normal (%) [3]: 100% | Population Tubulin-Different-Phenotype (%) [3]: 9.4% and 12.84% | Total Cell Count [3]: 218 and 244 | Population Apoptotic (%) [4]: 8.57% and 3.23% | Population Fragmented Nuclei (%) [4]: 12.26% and 4.02% | Population Healthy Nuclei (%) [4]: 65.16% and 80.4% | Population Hoechst High Intensity Objects (%) [4]: 0% | Population Membrane Permeable-Phenotype (%) [4]: 8.91% and 3.75% | Population Mitochondria Different-Phenotype (%) [4]: 6.93% and 8.75% | Population Mitotic Cells (%) [4]: 91.43% and 96.77% | Population Normal (%) [4]: 100% | Population Pyknosed Nuclei (%) [4]: 22.58% and 15.58% | Population Tubulin-Different-Phenotype (%) [4]: 17.82% and 16.88% | Total Cell Count [4]: 155 and 199 | Population Fragmented Nuclei (%) [5]: 9.45% and 6.06% | Population Healthy Nuclei (%) [5]: 81.89% and 88.26% | Population Hoechst High Intensity Objects (%) [5]: 0% | Population Membrane Permeable-Phenotype (%) [5]: 0.48% and 1.29% | Population Mitochondria Different-Phenotype (%) [5]: 12.02% and 2.58% | Population Mitotic Cells (%) [5]: 63.64% and 93.33% | Population Normal (%) [5]: 100% | Population Pyknosed Nuclei (%) [5]: 8.66% and 5.68% | Population Tubulin-Different-Phenotype (%) [5]: 2.88% and 11.59% | Total Cell Count [5]: 254 and 264 | Population Apoptotic (%) [6]: 27.27% and 18.18% | Population Fragmented Nuclei (%) [6]: 9.49% and 6.84% | Population Healthy Nuclei (%) [6]: 83.54% and 87.37% | Population Hoechst High Intensity Objects (%) [6]: 0% | Population Membrane Permeable-Phenotype (%) [6]: 1.52% and 1.81% | Population Mitotic Cells (%) [6]: 72.73% and 81.82% | Population Normal (%) [6]: 100% | Population Pyknosed Nuclei (%) [6]: 6.96% and 5.79% | Population Tubulin-Different-Phenotype (%) [6]: 9.85% and 22.29% | Total Cell Count [6]: 158 and 190
